≈ marks a conversion by molar mass, not a printed value. Calls of active or inactive are those of the source. The rule behind the calls is not given here.
How the values were obtained:
[1] = test system: Mycolicibacterium phlei; test: Antimicrobial activity against Mycobacterium phlei 111 by serial dilution method; assay type: functional; details: for MIC: Mycolicibacterium phlei, 111
[2] = test system: Clostridium perfringens; test: Antimicrobial activity against Clostridium perfringens 2 by serial dilution method; assay type: functional; details: for MIC: Clostridium perfringens, 2
Outline: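 Broth MICs were determined by serial dilution of the hydrazones, run in triplicate. Where results differed, the standard deviation of the three determinations is reported.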

[3] = test system: Bacillus subtilis; test: Antimicrobial activity against Bacillus subtilis 104 by serial dilution method; assay type: functional; details: for MIC: Bacillus subtilis, 104
[4] = test system: Staphylococcus aureus; test: Antimicrobial activity against Staphylococcus aureus 11 by serial dilution method; assay type: functional; details: for MIC: Staphylococcus aureus, 11
[5] = test system: Mycobacterium tuberculosis; test: Antimicrobial activity against Mycobacterium tuberculosis H37Rv by agar dilution method; assay type: functional; details: for MIC: Mycobacterium tuberculosis, H37Rv
Outline: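 Agar dilution: the hydrazone is dissolved in warm Middlebrook agar and serially diluted into two quadrants of a quartered dish, with two drug-free quadrants. After cooling, 0.1 mL of M. tuberculosis suspension (McFarland no. 1, set spectrophotometrically) is inoculated. Plates are incubated 14 days at 37 °C under 5% CO2 and scored for colonies. Run in duplicate.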

[6] = test system: Vaccinia virus; test: Antiviral activity against Vaccinia virus infected in L929 cells assessed as reduction in plaque formation after 3 to 4 days by crystal violet staining method; assay type: functional, organism-based; details: Orthopoxvirus vaccinia
[7] = test system: L929; test: Cytotoxicity against mouse L929 cells by microscopic analysis; assay type: cell-based

## CO[C@H]1/C=C/O[C@@]2(C)Oc3c(C)c(O)c4c(O)c(c(/C=N/NC(=O)CN5CCN(c6ccc(Oc7ccccc7)cc6)CC5)c(O)c4c3C2=O)NC(=O)/C(C)=C\C=C\[C@H](C)[C@H](O)[C@@H](C)[C@@H](O)[C@@H](C)[C@H](OC(C)=O)[C@@H]1C
[1]
  log(1/C): 5.24
  MIC: 6 µg/mL (≈ 5.8 µM)
[2]
  log(1/C): 8.11
  MIC: 0.008 µg/mL (≈ 0.00774 µM)
[3]
  log(1/C): 5.32
  MIC: 5 µg/mL (≈ 4.83 µM)
[4]
  log(1/C): 7.74
  MIC: 0.019 µg/mL (≈ 0.0184 µM)
[5]
  log(1/C): 4.84
  MIC: 15 µg/mL (≈ 14.5 µM)
[6]
  Activity: inactive
[7]
  Activity: Toxic

## CO[C@H]1/C=C/O[C@@]2(C)Oc3c(C)c(O)c4c(O)c(c(/C=N/NC(=O)CN5CCN(c6ccc(Cl)cc6)CC5)c(O)c4c3C2=O)NC(=O)/C(C)=C\C=C\[C@H](C)[C@H](O)[C@@H](C)[C@@H](O)[C@@H](C)[C@H](OC(C)=O)[C@@H]1C
[1]
  log(1/C): 5.19
  MIC: 6.38 µg/mL (≈ 6.53 µM)
[2]
  log(1/C): 8.21
  MIC: 0.006 µg/mL (≈ 0.00614 µM)
[3]
  log(1/C): 5.31
  MIC: 4.8 µg/mL (≈ 4.92 µM)
[4]
  log(1/C): 7.43
  MIC: 0.036 µg/mL (≈ 0.0369 µM)
[5]
  log(1/C): 4.91
  MIC: 12 µg/mL (≈ 12.3 µM)
[6]
  Activity: inactive
[7]
  Activity: Toxic

## CO[C@H]1/C=C/O[C@@]2(C)Oc3c(C)c(O)c4c(O)c(c(/C=N/N5CCN(C)CC5)c(O)c4c3C2=O)NC(=O)/C(C)=C\C=C\[C@H](C)[C@H](O)[C@@H](C)[C@@H](O)[C@@H](C)[C@H](OC(C)=O)[C@@H]1C [RIFAMPIN]
[1]
  log(1/C): 6.48
  MIC: 0.27 µg/mL (≈ 0.328 µM)
[2]
  log(1/C): 8.44
  MIC: 0.003 µg/mL (≈ 0.00365 µM)
[3]
  log(1/C): 6.59
  MIC: 0.21 µg/mL (≈ 0.255 µM)
[4]
  log(1/C): > 8.07
  MIC: < 0.007 µg/mL
[5]
  log(1/C): 5.91
  MIC: 1 µg/mL (≈ 1.22 µM)

## CO[C@H]1/C=C/O[C@@]2(C)Oc3c(C)c(O)c4c(O)c(c(/C=N/NC(=O)CN5CCN(c6ccc(C(C)(C)C)cc6)CC5)c(O)c4c3C2=O)NC(=O)/C(C)=C\C=C\[C@H](C)[C@H](O)[C@@H](C)[C@@H](O)[C@@H](C)[C@H](OC(C)=O)[C@@H]1C
[1]
  log(1/C): 5.44
  MIC: 3.63 µg/mL (≈ 3.64 µM)
[2]
  log(1/C): 8.7
  MIC: 0.002 µg/mL (≈ 0.002 µM)
[3]
  log(1/C): 5.32
  MIC: 4.8 µg/mL (≈ 4.81 µM)
[4]
  log(1/C): 7.49
  MIC: 0.033 µg/mL (≈ 0.0331 µM)
[5]
  log(1/C): 5.12
  MIC: 7.5 µg/mL (≈ 7.51 µM)
[6]
  Activity: inactive
[7]
  Activity: Toxic

## CO[C@H]1/C=C/O[C@@]2(C)Oc3c(C)c(O)c4c(O)c(c(/C=N/NC(=O)CN5CCN(c6ccc(C(C)C)cc6)CC5)c(O)c4c3C2=O)NC(=O)/C(C)=C\C=C\[C@H](C)[C@H](O)[C@@H](C)[C@@H](O)[C@@H](C)[C@H](OC(C)=O)[C@@H]1C
[1]
  log(1/C): 5.48
  MIC: 3.25 µg/mL (≈ 3.3 µM)
[2]
  log(1/C): 8.52
  MIC: 0.003 µg/mL (≈ 0.00305 µM)
[3]
  log(1/C): 5.3
  MIC: 4.9 µg/mL (≈ 4.98 µM)
[4]
  log(1/C): 7.56
  MIC: 0.027 µg/mL (≈ 0.0274 µM)
[5]
  log(1/C): 5.04
  MIC: 9 µg/mL (≈ 9.14 µM)
[6]
  Activity: inactive
[7]
  Activity: Toxic

## CO[C@H]1/C=C/O[C@@]2(C)Oc3c(C)c(O)c4c(O)c(c(/C=N/NC(=O)CN5CCN(c6ccc([N+](=O)[O-])cc6)CC5)c(O)c4c3C2=O)NC(=O)/C(C)=C\C=C\[C@H](C)[C@H](O)[C@@H](C)[C@@H](O)[C@@H](C)[C@H](OC(C)=O)[C@@H]1C
[1]
  log(1/C): 4.93
  MIC: 11.5 µg/mL (≈ 11.7 µM)
[2]
  log(1/C): 8.3
  MIC: 0.005 µg/mL (≈ 0.00507 µM)
[3]
  log(1/C): 4.9
  MIC: 12.3 µg/mL (≈ 12.5 µM)
[4]
  log(1/C): 7.6
  MIC: 0.025 µg/mL (≈ 0.0253 µM)
[5]
  log(1/C): 4.74
  MIC: 18 µg/mL (≈ 18.2 µM)
[6]
  Activity: inactive
[7]
  Activity: Toxic

## COc1ccc(N2CCN(CC(=O)N/N=C/c3c4c(O)c5c(O)c(C)c6c(c5c3O)C(=O)[C@@](C)(O/C=C/[C@H](OC)[C@@H](C)[C@@H](OC(C)=O)[C@H](C)[C@H](O)[C@H](C)[C@@H](O)[C@@H](C)/C=C/C=C(/C)C(=O)N4)O6)CC2)cc1
[1]
  log(1/C): 5.27
  MIC: 5.25 µg/mL (≈ 5.4 µM)
[2]
  log(1/C): 8.14
  MIC: 0.007 µg/mL (≈ 0.0072 µM)
[3]
  log(1/C): 4.93
  MIC: 11.3 µg/mL (≈ 11.6 µM)
[4]
  log(1/C): 7.26
  MIC: 0.054 µg/mL (≈ 0.0555 µM)
[5]
  log(1/C): 4.81
  MIC: 15 µg/mL (≈ 15.4 µM)
[6]
  Activity: inactive
[7]
  Activity: Toxic

Reference: ChEMBL document CHEMBL3244145, “Synthesis and quantitative structure--activity relationships of some antibacterial 3-formylrifamycin SV N-(4-substituted phenyl)piperazinoacethydrazones” (J Med Chem, 1978)
